Assay [1] addresses T1, Delta-type opioid receptor (Mus musculus, UniProt P32300). The assay can be described thus: Negative logarithm of the molar concentration required to double the agonist concentration to achieve the original response in mouse vas deferens (MVD). The assay is classed as functional, tissue-based. The following applies: read-out: pA2 (converted).
Assay [2] deals with Mu-type opioid receptor (Rattus norvegicus, UniProt P33535). Nature of the assay: Binding affinity for rat brain P2 synaptosome Opioid receptor mu 1. The assay is classed as tissue-based. In short, it runs like this: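 Equilibrium competition binding on rat brain P2 synaptosomes with [3H]DAGO for µ sites, in 50 mM HEPES pH 7.5 with MgCl2, protease inhibitors and glycerol. 120 min at 23-24 °C, GF/C filtration, ice-cold Tris/BSA washes. Nonspecific binding defined by 2 µM DAGO. 5-8 graded doses over 2-3 log units.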

The target in assay [3] is Delta-type opioid receptor (Rattus norvegicus, UniProt P33533). Nature of the assay: Binding affinity at Opioid receptor delta 1 using rat brain receptor (P2 synaptosome) assay. Type of assay: tissue-based. In short, it runs like this:
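Competition binding at equilibrium on rat brain P2 synaptosomes with [3H]DPDPE for δ sites, in 50 mM HEPES pH 7.5 with MgCl2, protease inhibitors and glycerol. Incubation 120 min at 23-24 °C, then GF/C filtration and ice-cold Tris/BSA washes. Nonspecific binding defined by 2 µM DPDPE. 5-8 graded doses over 2-3 log units.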

Assay [4] deals with T2, Mu-type opioid receptor (Cavia porcellus, UniProt P97266). The assay can be described thus: Negative logarithm of the molar concentration of an agonist to produce 50% of the maximum effect in guinea pig ileum (mu receptor) determined. Type of assay: functional, tissue-based.
Assay [5] is filed under the species Mus musculus. The assay can be described thus: Delta or Mu antagonist activity tested in mouse vas deferens (MVD) along with, naloxone. The following applies: read-out: pA2 (converted).
Assay [6] concerns the target Delta-type opioid receptor (Mus musculus) (UniProt P32300). The assay can be described thus: Molar concentration required to double the agonist concentration to achieve the original response in mouse vas deferens (MVD). The assay is classed as functional, tissue-based.
For assay [7], the target named is T2, Mu-type opioid receptor. Nature of the assay: Negative logarithm of the molar concentration of an agonist to produce 50% of the maximum effect in guinea pig ileum (mu receptor) determined by Salvadori et al. The assay is classed as functional, tissue-based.
The species named for assay [8] is Mus musculus. The assay can be described thus: Delta or Mu antagonist activity tested in mouse vas deferens (MVD) along with N,N-dimethyl-Dmt-Tic-OH. The following applies: read-out: pA2 (converted).
Assay [9] addresses Mu-type opioid receptor (Mus musculus, UniProt P42866). The assay can be described thus: Opioid receptor delta 1 or Opioid receptor mu 1 antagonist activity tested in mouse vas deferens (MVD) along with N,N-dimethyl-Dmt-Tic-OH. The assay is classed as functional, tissue-based. The following applies: read-out: pA2 (converted).
The target of assay [10] is T1, Delta-type opioid receptor. The assay can be described thus: Opioid receptor delta 1 or Opioid receptor mu 1 antagonist activity tested in mouse vas deferens (MVD) along with, naloxone. The assay is classed as functional, tissue-based. Conditions: read-out: pA2 (converted).

Data on eleven compounds can be found in ChEMBL document CHEMBL1135711, “Evaluation of the Dmt-Tic pharmacophore: conversion of a potent delta-opioid receptor antagonist into a potent delta agonist and ligands with mixed properties” (J Med Chem, 2002).

Square brackets hold non-standard residues; d marks the D form. Peptide text beside a SMILES is read from it. * marks the point of attachment. ξ: configuration not given here. Dmt = Cc1cc(O)cc(C)c1C[C@H](N)C(=O)O; Tic = O=C(O)[C@@H]1Cc2ccccc2CN1; ξTic = O=C(O)C1Cc2ccccc2CN1; NHBn = c1ccc(CN*)cc1; NHPh = c1ccc(N*)cc1

T2 sequence (P97266 whole entry): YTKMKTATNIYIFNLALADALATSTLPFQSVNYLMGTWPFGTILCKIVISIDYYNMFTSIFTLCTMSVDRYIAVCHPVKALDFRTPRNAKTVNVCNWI
Chain of Mu-type opioid receptor (Rattus norvegicus, UniProt P33535) (P33535 whole entry): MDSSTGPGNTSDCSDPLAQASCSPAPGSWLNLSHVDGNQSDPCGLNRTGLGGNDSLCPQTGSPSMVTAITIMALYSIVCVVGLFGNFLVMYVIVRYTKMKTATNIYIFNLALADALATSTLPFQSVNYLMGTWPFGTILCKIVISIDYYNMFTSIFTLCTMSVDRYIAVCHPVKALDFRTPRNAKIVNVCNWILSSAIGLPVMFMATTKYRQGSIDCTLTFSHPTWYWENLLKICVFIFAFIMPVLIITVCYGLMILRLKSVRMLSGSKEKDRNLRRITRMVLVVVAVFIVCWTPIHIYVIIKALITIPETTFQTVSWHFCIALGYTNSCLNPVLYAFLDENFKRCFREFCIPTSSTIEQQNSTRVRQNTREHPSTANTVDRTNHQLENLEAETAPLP
T1 sequence (P32300 whole entry): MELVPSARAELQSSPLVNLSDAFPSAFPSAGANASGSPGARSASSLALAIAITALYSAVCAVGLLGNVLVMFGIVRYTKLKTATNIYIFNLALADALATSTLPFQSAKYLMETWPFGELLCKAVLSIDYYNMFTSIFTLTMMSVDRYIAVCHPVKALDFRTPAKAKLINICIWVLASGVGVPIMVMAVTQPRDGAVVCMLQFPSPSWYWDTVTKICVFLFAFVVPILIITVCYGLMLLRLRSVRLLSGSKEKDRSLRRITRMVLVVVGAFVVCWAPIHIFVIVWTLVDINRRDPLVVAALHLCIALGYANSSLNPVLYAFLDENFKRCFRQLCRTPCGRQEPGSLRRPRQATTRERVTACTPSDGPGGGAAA
Chain of Delta-type opioid receptor (Mus musculus) (P32300 whole entry): as above
Chain of Delta-type opioid receptor (Rattus norvegicus, UniProt P33533) (P33533 whole entry): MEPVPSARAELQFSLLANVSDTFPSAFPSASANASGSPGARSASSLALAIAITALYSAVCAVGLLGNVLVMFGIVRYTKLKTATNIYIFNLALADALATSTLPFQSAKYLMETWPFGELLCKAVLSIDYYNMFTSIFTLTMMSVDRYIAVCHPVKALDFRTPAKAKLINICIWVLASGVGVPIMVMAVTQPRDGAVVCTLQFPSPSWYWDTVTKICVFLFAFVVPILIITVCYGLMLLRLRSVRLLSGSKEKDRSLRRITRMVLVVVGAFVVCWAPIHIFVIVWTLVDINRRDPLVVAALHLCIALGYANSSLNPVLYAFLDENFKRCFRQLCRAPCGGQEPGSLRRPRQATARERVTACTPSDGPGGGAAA
Chain of Mu-type opioid receptor (Mus musculus, UniProt P42866) (P42866 whole entry): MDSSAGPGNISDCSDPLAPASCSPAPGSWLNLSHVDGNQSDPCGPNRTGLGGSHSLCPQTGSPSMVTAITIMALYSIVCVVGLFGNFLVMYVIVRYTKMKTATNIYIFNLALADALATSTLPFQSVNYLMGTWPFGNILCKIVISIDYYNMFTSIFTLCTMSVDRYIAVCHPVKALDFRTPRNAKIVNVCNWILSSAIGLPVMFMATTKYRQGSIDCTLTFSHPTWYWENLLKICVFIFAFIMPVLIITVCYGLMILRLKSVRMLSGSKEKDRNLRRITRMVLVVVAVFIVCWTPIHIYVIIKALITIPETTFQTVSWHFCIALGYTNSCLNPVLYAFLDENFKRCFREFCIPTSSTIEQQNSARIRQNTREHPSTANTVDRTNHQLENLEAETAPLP

For `Cc1cc(O)cc(C)c1C[C@H](N)C(=O)N1Cc2ccccc2C[C@H]1c1nc2ccccc2[nH]1`, the Kb in [1] is 12.6 nM. The Ki (commonly a dissociation constant, usually derived from enzyme kinetics or from competition with a known ligand) at Mu-type opioid receptor [2] was determined as 7.22 nM; in [3] it was 0.13 nM.
As to `C[C@@H](NC(=O)[C@@H](N)Cc1ccc(O)cc1)C(=O)N[C@@H](Cc1ccccc1)C(=O)NCC(=O)N[C@@H](Cc1ccc(O)cc1)C(=O)N1CCC[C@H]1C(=O)N[C@@H](CO)C(N)=O` [DERMORPHIN], the EC50 (as a rule, the concentration giving half of the maximal effect) on Mu-type opioid receptor [4] was 0.708 nM. In other words, the sub-nanomolar range.
Regarding `CC(C)[C@H](NC(=O)[C@H](CC(=O)O)NC(=O)[C@H](Cc1ccccc1)NC(=O)[C@@H](C)NC(=O)[C@@H](N)Cc1ccc(O)cc1)C(=O)N[C@H](C(=O)NCC(N)=O)C(C)C` [DELTORPHIN C], in the assay listed under Mus musculus [5], the Kb is 31.6 nM.
`Cc1cc(O)cc(C)c1C[C@H](N)C(=O)N1Cc2ccccc2CC1CO` (stereo partly specified) registered an Activity in assay [6] of -7. Besides, the Ki was found to be 151 nM at Mu-type opioid receptor [2] and 0.44 nM in [3].
At Mu-type opioid receptor [7], `Cc1cc(O)cc(C)c1C[C@H](N)C(=O)N1Cc2ccccc2C[C@H]1C(=O)NCC(=O)NCc1ccccc1` (H-[Dmt]-[Tic]-Gly-NHBn) gave an EC50 of 2.69 nM. Further, the values for the Ki (on Mu-type opioid receptor [2]; in [3]) were 0.16 nM and 0.031 nM, respectively.
The corresponding values for `Cc1cc(O)cc(C)c1C[C@H](N)C(=O)N1Cc2ccccc2C[C@H]1C(=O)NCCc1nc2ccccc2[nH]1` are 107 nM, 5.49 nM and 0.067 nM.
With `Cc1cc(O)cc(C)c1C[C@H](N)C(=O)N1Cc2ccccc2C[C@H]1C(=O)O` (H-[Dmt]-[Tic]-OH), the Activity in assay [6] is -8.2.
For the compound `Cc1cc(O)cc(C)c1C[C@H](N)C(=O)N1Cc2ccccc2C[C@H]1C(=O)N[C@@H](C)C(N)=O` (H-[Dmt]-[Tic]-Ala-NH2), in [1], the Kb is 10 nM.
Turning to `Cc1cc(O)cc(C)c1C[C@H](N)C(=O)N1Cc2ccccc2C[C@H]1C(=O)NCc1nc2ccccc2[nH]1`, the Kb in the assay listed under Mus musculus [8] is 0.2 nM; in the assay listed under Mus musculus [5], 35.5 nM.
In [6], `Cc1cc(O)cc(C)c1C[C@H](N)C(=O)N1Cc2ccccc2CC1C(N)=O` (stereo partly specified) (H-[Dmt]-[ξTic]-NH2) returned an Activity of -7.2.
In the case of `Cc1cc(O)cc(C)c1C[C@H](N)C(=O)N1Cc2ccccc2C[C@H]1C(=O)NCC(=O)Nc1ccccc1` (H-[Dmt]-[Tic]-Gly-NHPh), the Kb on Mu-type opioid receptor [9] is 0.912 nM; in assay [10] it was 33.9 nM.
